Measured values as given in ChEMBL document CHEMBL4270630.

Assays:
Influenza B virus [1] = experiment: Antiviral activity against Influenza B virus B/Ned/537/05 infected in MDCK cells after 3 days by MTS assay; format: functional, organism-based; settings: B/Ned/537/05, MDCK, 72 h
Summary of the method: (§1)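 Semi-confluent MDCK cells were infected at an MOI of 0.0004 PFU/cell in Ultra-MDCK infection medium with 2 μg/mL TPCK-trypsin, together with compounds. After 3 days at 35 °C, CPE was scored by microscopy and confirmed by MTS formazan viability. Values are means of two to five independent tests.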

[2] = Cytotoxicity against MDCK cells assessed as alteration in cell morphology after 3 days by microscopic method; format: cell-based, Canis lupus familiaris; settings: dog
Summary of the method: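 Mock-infected MDCK cells were treated with compounds in parallel with the antiviral assay, 3 days at 35 °C. MCC is the concentration causing minimal change in cell morphology by microscopy. CC50 is the 50% cytotoxic concentration by MTS formazan viability assay.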

Influenza B virus [3] = experiment: Antiviral activity against Influenza B virus B/Ned/537/05 infected in MDCK cells assessed as reduction in virus-induced cytopathic effect after 3 days by microscopic method; format: functional, organism-based; settings: B/Ned/537/05, MDCK, 72 h; summary of the method: as §1
Influenza A virus [4] = experiment: Antiviral activity against Influenza A virus A/PR/8/34(H1N1) infected in MDCK cells assessed as reduction in virus-induced cytopathic effect after 3 days by microscopic method; format: functional, organism-based, A/Puerto Rico/8/1934(H1N1)
Summary of the method: as §1, with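 “viability. EC50 is the concentration giving 50% inhibition of virus-induced CPE.” for “viability.”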

H3N2 subtype [5] = experiment: Antiviral activity against Influenza A virus A/HK/7/87(H3N2) infected in MDCK cells after 3 days by MTS assay; format: functional, organism-based; settings: A/Hong Kong/7/1987(H3N2), 72 h
Summary of the method: as §1, with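 “viability. EC50 is the concentration giving 50% inhibition of virus-induced CPE.” for “viability.”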

Influenza A virus [6] = experiment: Antiviral activity against Influenza A virus A/Virginia/ATCC3/2009(H1N1pdm) infected in MDCK cells assessed as reduction in virus-induced cytopathic effect after 3 days by microscopic method; format: functional, organism-based, Influenza A virus (A/Virginia/03/2009(H1N1)); settings: 72 h
Summary of the method: as §1, with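 “viability. EC50 is the concentration giving 50% inhibition of virus-induced CPE.” for “viability.”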

Influenza A virus [7] = experiment: Antiviral activity against Influenza A virus A/PR/8/34(H1N1) infected in MDCK cells after 3 days by MTS assay; format: functional, organism-based, A/Puerto Rico/8/1934(H1N1)
Summary of the method: as §1, with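 “viability. EC50 is the concentration giving 50% inhibition of virus-induced CPE.” for “viability.”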

H3N2 subtype [8] = experiment: Antiviral activity against Influenza A virus A/HK/7/87(H3N2) infected in MDCK cells assessed as reduction in virus-induced cytopathic effect after 3 days by microscopic method; format: functional, organism-based; settings: A/Hong Kong/7/1987(H3N2), 72 h
Summary of the method: as §1, with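 “viability. EC50 is the concentration giving 50% inhibition of virus-induced CPE.” for “viability.”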

Influenza A virus [9] = experiment: Antiviral activity against Influenza A virus A/Virginia/ATCC3/2009(H1N1pdm) infected in MDCK cells after 3 days by MTS assay; format: functional, organism-based, Influenza A virus (A/Virginia/03/2009(H1N1)); settings: 72 h
Summary of the method: as §1, with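 “viability. EC50 is the concentration giving 50% inhibition of virus-induced CPE.” for “viability.”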

MDCK = experiment: Cytotoxicity against MDCK cells assessed as reduction in cell viability after 3 days by MTS assay; format: cell-based, Canis lupus familiaris; settings: dog, mdck, 72 h
Influenza B virus [10] = experiment: Antiviral activity against Influenza B virus B/HK/05/72 infected in MDCK cells after 3 days by MTS assay; format: functional, organism-based; settings: B/Hong Kong/05/1972, MDCK, 72 h
Summary of the method: as §1, with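 “viability. EC50 is the concentration giving 50% inhibition of virus-induced CPE.” for “viability.”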

Influenza B virus [11] = experiment: Antiviral activity against Influenza B virus B/HK/05/72 infected in MDCK cells assessed as reduction in virus-induced cytopathic effect after 3 days by microscopic method; format: functional, organism-based; settings: B/Hong Kong/05/1972, MDCK, 72 h
Summary of the method: as §1, with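 “viability. EC50 is the concentration giving 50% inhibition of virus-induced CPE.” for “viability.”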

[12] = Influenza A virus, A/Puerto Rico/8/1934(H1N1), MDCK, 72 h

SMILES | EC50 (Influenza B virus [1]) [µM] | MCC at 72 h [2] [µM] | EC50 (Influenza B virus [3]) [µM] | EC50 (Influenza A virus [4]; [12]) [µM] | EC50 (H3N2 subtype [5]) [µM] | EC50 (Influenza A virus [6]) [µM] | EC50 (Influenza A virus [7]; [12]) [µM] | EC50 (H3N2 subtype [8]) [µM] | EC50 (Influenza A virus [9]) [µM] | CC50 (MDCK) [µM] | EC50 (Influenza B virus [10]) [µM] | EC50 (Influenza B virus [11]) [µM] | EC50 (Influenza A virus [4]; mdck) [µM] | EC50 (Influenza A virus [7]; mdck) [µM]
CCCCCCCCCCCCSC1=C(SCCCCCCCCCCCC)C(=O)N(CCOCCOCCOCCOCc2cn(C3C(=O)N[C@@H]4Cc5ccc(c(Cl)c5)Oc5cc6cc(c5O)Oc5ccc(cc5Cl)[C@@H](O[C@@H]5O[C@H](CO)[C@@H](O)[C@H](O)[C@H]5NC(C)=O)[C@H]5NC(=O)[C@H](NC(O)[C@@H]6NC(=O)[C@@H](NC4=O)c4cc(O)cc(c4)Oc4cc3ccc4O)c3ccc(O)c(c3)-c3c(O)cc(O)cc3[C@H](C(=O)O)NC5=O)nn2)C1=O (stereo not given in full) | > 100 | 20 | > 100 | > 100 | 2.4 | > 100 | 13 | > 100 | 2.8 | 79 | – | – | – | –
CCCCCCCCCCCCSC1=C(SCCC)C(=O)N([C@H]2C(=O)N[C@@H]3Cc4ccc(c(Cl)c4)Oc4cc5cc(c4O)Oc4ccc(cc4Cl)[C@@H](O[C@@H]4O[C@H](CO)[C@@H](O)[C@H](O)[C@H]4NC(C)=O)[C@H]4NC(=O)[C@H](NC(O)[C@@H]5NC(=O)[C@@H](NC3=O)c3cc(O)cc(c3)Oc3cc2ccc3O)c2ccc(O)c(c2)-c2c(O)cc(O)cc2[C@H](C(=O)O)NC4=O)C1=O (stereo not given in full) | 7.3 | ≥ 20 | 8.9 | > 100 | 6.8 | 5.1 | 10 | 7.3 | 8.2 | 29 | – | – | – | –
CC(=O)N[C@H]1[C@H](O[C@@H]2c3ccc(c(Cl)c3)Oc3cc4cc(c3O)Oc3ccc(cc3Cl)C[C@H]3NC(=O)C(n5cc(COCCOCCOCCOCCN6C(=O)C(SCCOCCOCCOCCO)=C(SCCOCCOCCOCCO)C6=O)nn5)c5ccc(O)c(c5)Oc5cc(O)cc(c5)[C@H](NC3=O)C(=O)N[C@H]4C(O)N[C@H]3C(=O)N[C@H]2C(=O)N[C@@H](C(=O)O)c2cc(O)cc(O)c2-c2cc3ccc2O)O[C@H](CO)[C@@H](O)[C@@H]1O (stereo not given in full) | 42 | > 100 | > 100 | > 100 | 23 | > 100 | > 100 | > 100 | > 100 | ≥ 32 | – | – | – | –
CC(=O)N[C@H]1[C@H]([C@H](O)[C@H](O)CO)OC(C(=O)O)=C[C@@H]1N=C(N)N [ZANAMIVIR] | 0.0062 | > 100 | 0.0079 | 0.041 | 3.2 | 1.9 | 0.19 | 20 | 30 | > 100 | – | – | – | –
CC(=O)N[C@H]1[C@H](O[C@@H]2c3ccc(c(Cl)c3)Oc3cc4cc(c3O)Oc3ccc(cc3Cl)C[C@H]3NC(=O)C(n5cc(CN6C(=O)C(SC[C@H]7O[C@@H]8OC(C)(C)O[C@@H]8[C@H]8OC(C)(C)O[C@H]87)=C(SC[C@H]7O[C@@H]8OC(C)(C)O[C@@H]8[C@H]8OC(C)(C)O[C@H]87)C6=O)nn5)c5ccc(O)c(c5)Oc5cc(O)cc(c5)[C@H](NC3=O)C(=O)N[C@H]4C(O)N[C@H]3C(=O)N[C@H]2C(=O)N[C@@H](C(=O)O)c2cc(O)cc(O)c2-c2cc3ccc2O)O[C@H](CO)[C@@H](O)[C@@H]1O (stereo not given in full) | – | 20 | – | > 100 | > 100 | > 100 | > 100 | > 100 | > 100 | 18 | > 100 | > 100 | – | –
NC(=O)c1ncn([C@@H]2O[C@H](CO)[C@@H](O)[C@H]2O)n1 [RIBAVIRIN] | – | > 100 | – | – | 5.9 | – | – | 13 | – | – | – | – | 8.4 | 9.1
CCCSC1=C(SCCC)C(=O)N(Cc2cn(C3C(=O)N[C@@H]4Cc5ccc(c(Cl)c5)Oc5cc6cc(c5O)Oc5ccc(cc5Cl)[C@@H](O[C@@H]5O[C@H](CO)[C@@H](O)[C@H](O)[C@H]5NC(C)=O)[C@H]5NC(=O)[C@H](NC(O)[C@@H]6NC(=O)[C@@H](NC4=O)c4cc(O)cc(c4)Oc4cc3ccc4O)c3ccc(O)c(c3)-c3c(O)cc(O)cc3[C@H](C(=O)O)NC5=O)nn2)C1=O (stereo not given in full) | – | 20 | – | > 100 | > 100 | > 100 | > 100 | > 100 | > 100 | 22 | > 100 | > 100 | – | –
CCCSC1=C(SCCC)C(=O)N([C@H]2C(=O)N[C@@H]3Cc4ccc(c(Cl)c4)Oc4cc5cc(c4O)Oc4ccc(cc4Cl)[C@@H](O[C@@H]4O[C@H](CO)[C@@H](O)[C@H](O)[C@H]4NC(C)=O)[C@H]4NC(=O)[C@H](NC(O)[C@@H]5NC(=O)[C@@H](NC3=O)c3cc(O)cc(c3)Oc3cc2ccc3O)c2ccc(O)c(c2)-c2c(O)cc(O)cc2[C@H](C(=O)O)NC4=O)C1=O (stereo not given in full) | 7.2 | 20 | > 100 | > 100 | > 100 | 1.8 | > 100 | > 100 | 2 | 18 | – | – | – | –
CCCCCCCCCCCCSC1=C(SCCCCCCCCCCCC)C(=O)N([C@H]2C(=O)N[C@@H]3Cc4ccc(c(Cl)c4)Oc4cc5cc(c4O)Oc4ccc(cc4Cl)[C@@H](O[C@@H]4O[C@H](CO)[C@@H](O)[C@H](O)[C@H]4NC(C)=O)[C@H]4NC(=O)[C@H](NC(O)[C@@H]5NC(=O)[C@@H](NC3=O)c3cc(O)cc(c3)Oc3cc2ccc3O)c2ccc(O)c(c2)-c2c(O)cc(O)cc2[C@H](C(=O)O)NC4=O)C1=O (stereo not given in full) | > 100 | ≤ 4 | > 100 | > 100 | > 100 | > 100 | > 100 | > 100 | > 100 | ≤ 1.1 | – | – | – | –
CCCSC1=C(SCCC)C(=O)N(CCOCCOCCOCCOCc2cn(C3C(=O)N[C@@H]4Cc5ccc(c(Cl)c5)Oc5cc6cc(c5O)Oc5ccc(cc5Cl)[C@@H](O[C@@H]5O[C@H](CO)[C@@H](O)[C@H](O)[C@H]5NC(C)=O)[C@H]5NC(=O)[C@H](NC(O)[C@@H]6NC(=O)[C@@H](NC4=O)c4cc(O)cc(c4)Oc4cc3ccc4O)c3ccc(O)c(c3)-c3c(O)cc(O)cc3[C@H](C(=O)O)NC5=O)nn2)C1=O (stereo not given in full) | – | 20 | – | > 100 | ≤ 7.8 | > 100 | > 100 | 6.2 | 7.8 | 38 | > 100 | > 100 | – | –
NC12CC3CC(CC(C3)C1)C2 [AMANTADINE] | > 500 | > 500 | > 500 | > 500 | 1.9 | – | > 500 | 11 | – | > 500 | – | – | – | –
CC(N)C12CC3CC(CC(C3)C1)C2 (stereo not given) [RIMANTADINE] | > 500 | > 500 | > 500 | > 500 | – | – | > 500 | 0.2 | – | > 500 | – | – | – | –
